Test results reported in ChEMBL document CHEMBL1131263, “Substituted tetrahydropyrrolo[2,1-b]oxazol-5(6H)-ones and tetrahydropyrrolo[2,1-b]thiazol-5(6H)-ones as hypoglycemic agents” (1998).

Tests used:
Mus musculus [1] = experiment: compound was tested in vivo for lower blood glucose levels in diabetic obese ob/ob mice by measuring postprandial blood glucose level on day1 after 2 hours at 200 uM/kg oral dose; assay type: functional
Procedure, shortened: (§1)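 Adult male C57BL ob/ob mice, fed, grouped (6/group) and matched for blood glucose on day 0; mice under 150 mg/dL excluded. Oral dosing in the morning on days 1-3, vehicle 0.5% CMC with 0.2% Tween-80. Significance versus vehicle.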

Mus musculus [2] = experiment: compound was tested in vivo for lower blood glucose levels in diabetic obese ob/ob mice by measuring postprandial blood glucose level on day 3 after 4 hours at 200 uM/kg oral dose; assay type: functional; procedure, shortened: as §1
[3] = lowest concentration at which glucose utilized was greater than or equal to 140% of control value tested in a glucose utilization L6 myocyte in vitro assay; assay type: functional, Rattus norvegicus
Procedure, shortened: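 Differentiated rat L6 myotubes (day 11 or 13 after plating) exposed 20 h to compound in serum-free DMEM with 15 mM glucose and 1% final DMSO. Tested in quadruplicate at 3, 10, 30, 100, 300 µM. Glucose left in the medium read by glucose oxidase. Value is the lowest concentration giving at least 40% more utilization than control.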

Mus musculus [4] = experiment: compound was tested in vivo for lower blood glucose levels in diabetic obese ob/ob mice by measuring postprandial blood glucose level on day 3 after 8 hours at 200 uM/kg oral dose; assay type: functional; procedure, shortened: as §1
Mus musculus [5] = experiment: compound was tested in vivo for lower blood glucose levels in diabetic obese ob/ob mice by measuring postprandial blood glucose level on day 3 after 2 hours at 200 uM/kg oral dose; assay type: functional; procedure, shortened: as §1
Mus musculus [6] = experiment: compound was tested in vivo for lower blood glucose levels in diabetic obese ob/ob mice by measuring postprandial blood glucose level on day1 after 4 hours at 200 uM/kg oral dose; assay type: functional; procedure, shortened: as §1
Mus musculus [7] = experiment: In vivo lowering of blood glucose levels in diabetic obese ob/ob mice by measuring postprandial blood glucose level on day 3 after 4 hours at 300 uM/kg oral dose; assay type: functional; procedure, shortened: as §1
Mus musculus [8] = experiment: In vivo lowering of blood glucose levels in diabetic obese ob/ob mice by measuring postprandial blood glucose level on day 3 after 8 hours at 300 uM/kg oral dose; assay type: functional; procedure, shortened: as §1
Mus musculus [9] = experiment: In vivo lowering of blood glucose levels in diabetic obese ob/ob mice, measuring postprandial blood glucose level on day1 after 2 hours at 300 uM/kg oral dose; assay type: functional; procedure, shortened: as §1
Mus musculus [10] = experiment: In vivo lowering of blood glucose levels in diabetic obese ob/ob mice, measuring postprandial blood glucose level on day 3 after 2 hours at 300 uM/kg oral dose; assay type: functional; procedure, shortened: as §1
Mus musculus [11] = experiment: compound was tested in vivo for lower blood glucose levels in diabetic obese ob/ob mice by measuring postprandial blood glucose level on day1 after 4 hours at 300 uM/kg oral dose *p < 0.05; assay type: functional; procedure, shortened: as §1
[12] = compound was tested in vivo for lower blood glucose levels in diabetic obese ob/ob mice by measuring postprandial blood glucose level on day1 after 4 hours at 15.86 uM/kg oral dose.; assay type: functional, Mus musculus; procedure, shortened: as §1
[13] = compound was tested in vivo for lower blood glucose levels in diabetic obese ob/ob mice by measuring postprandial blood glucose level on day1 after 2 hours at 15.86 uM/kg oral dose.; assay type: functional, Mus musculus; procedure, shortened: as §1
Mus musculus [14] = experiment: In vivo lowering of blood glucose levels in diabetic obese ob/ob mice by measuring postprandial blood glucose level on day1 after 4 hours at 300 uM/kg oral dose; assay type: functional; procedure, shortened: as §1

| SMILES | Efficacy (Mus musculus [1]) [%] | Efficacy (Mus musculus [2]) [%] | Lowest effective concentration for glucose utilization ≥140% of control [3] [µM] | Efficacy (Mus musculus [4]) [%] | Efficacy (Mus musculus [5]) [%] | Efficacy (Mus musculus [6]) [%] | Efficacy (Mus musculus [7]) [%] | Efficacy (Mus musculus [8]) [%] | Efficacy (Mus musculus [9]) [%] | Efficacy (Mus musculus [10]) [%] | Efficacy (Mus musculus [11]) [%] | Efficacy [12] [%] | Efficacy [13] [%] | Efficacy (Mus musculus [14]) [%] |
| --- | --- | --- | --- | --- | --- | --- | --- | --- | --- | --- | --- | --- | --- | --- |
| O=C1CC[C@]2(c3ccc(Cl)cc3)O[C@H](COc3ccc(Cl)cc3)CN12 | 31 | -15 | 30 | -26 | 14 | 46 | – | – | – | – | – | – | – | – |
| O=C1C[C@@H]2O[C@@H](CO)CN12 | 66 | 23 | 30 | 44 | 53 | 86 | – | – | – | – | – | – | – | – |
| OCc1cc(-c2ccc(C(F)(F)F)cc2)no1 | – | – | 100 | – | – | – | 48 | 50 | 14 | 6 | 52 | – | – | – |
| CC(C)C(N)C(=O)NC(C(=O)O)C(O)[C@H]1CN2C(=O)C[C@@H]2O1 (some centres not stated) | – | – | 10 | – | – | – | – | – | – | – | – | 63 | 63 | – |
| O=C1CC[C@]2(c3ccc(Cl)cc3)S[C@@H](COc3ccc(Cl)cc3)CN12 | – | – | 10 | – | – | – | 48 | 35 | 9 | 44 | – | – | – | 3 |
